Assay results taken from ChEMBL document CHEMBL1147985, “Novel benzodifuran analogs as potent 5-HT2A receptor agonists with ocular hypotensive activity” (Bioorg Med Chem Lett, 2007).

Assays:
[1] = biological target: T1, 5-hydroxytryptamine receptor 2A (Rattus norvegicus, UniProt P14842); assay: Displacement of [125I]DOI from 5HT2A receptor in rat cerebral cortex; assay type: tissue-based
Procedure, shortened: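 Competition binding against the agonist radioligand [125I]DOI at rat brain (cerebral cortex) 5-HT2A receptors. Values are means of at least three experiments.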

[2] = biological target: T1, 5-hydroxytryptamine receptor 2A; assay: (§1) Agonist activity at 5HT2A receptor in rat A7r5 cells assessed as intracellular calcium mobilization relative to 5HT; assay type: functional, cell-based
Procedure, shortened: (§2)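 Native 5-HT2 receptors in rat vascular smooth muscle A7r5 cells; receptor-mediated intracellular Ca2+ mobilization read on FLIPR. Emax expressed relative to the 5-HT response. Values are means of at least three experiments.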

[3] = biological target: 5-hydroxytryptamine receptor 2A (Rattus norvegicus) (UniProt P14842); assay: as §1; assay type: functional, cell-based; procedure, shortened: as §2
5-hydroxytryptamine receptor 2A (Rattus norvegicus), sequence (P14842 whole entry): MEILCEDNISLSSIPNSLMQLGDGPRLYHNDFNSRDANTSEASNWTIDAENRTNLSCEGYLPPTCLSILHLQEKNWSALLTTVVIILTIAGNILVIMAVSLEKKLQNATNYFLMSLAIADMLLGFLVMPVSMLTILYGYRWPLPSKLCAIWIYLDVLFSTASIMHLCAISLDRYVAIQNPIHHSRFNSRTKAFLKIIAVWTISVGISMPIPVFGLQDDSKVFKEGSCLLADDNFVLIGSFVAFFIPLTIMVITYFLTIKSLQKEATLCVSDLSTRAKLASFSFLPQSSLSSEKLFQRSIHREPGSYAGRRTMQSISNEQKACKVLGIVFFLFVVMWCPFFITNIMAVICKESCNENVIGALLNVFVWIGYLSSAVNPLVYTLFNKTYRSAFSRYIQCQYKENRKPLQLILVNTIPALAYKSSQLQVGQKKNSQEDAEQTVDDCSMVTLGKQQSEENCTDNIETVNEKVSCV

[4] = biological target: T2, 5-hydroxytryptamine receptor 2C (Rattus norvegicus) (UniProt P08909); assay: Agonist activity at 5HT2C receptor expressed in […] cells assessed as intracellular calcium mobilization; assay type: functional, cell-based
T2 sequence (whole entry): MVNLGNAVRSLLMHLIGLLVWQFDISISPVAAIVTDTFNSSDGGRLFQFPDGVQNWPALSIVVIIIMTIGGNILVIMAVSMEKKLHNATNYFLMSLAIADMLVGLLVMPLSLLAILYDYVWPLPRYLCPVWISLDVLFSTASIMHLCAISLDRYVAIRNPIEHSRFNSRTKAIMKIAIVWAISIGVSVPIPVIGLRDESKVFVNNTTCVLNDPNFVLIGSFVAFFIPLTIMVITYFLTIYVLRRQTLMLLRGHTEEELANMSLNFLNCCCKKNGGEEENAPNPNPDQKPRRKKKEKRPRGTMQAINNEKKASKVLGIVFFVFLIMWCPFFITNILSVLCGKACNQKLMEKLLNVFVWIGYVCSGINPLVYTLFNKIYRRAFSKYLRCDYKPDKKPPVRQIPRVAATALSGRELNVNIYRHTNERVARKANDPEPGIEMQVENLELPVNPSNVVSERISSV
Procedure, shortened: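 SR3T3 cells expressing recombinant rat 5-HT2C receptor; intracellular Ca2+ mobilization measured on FLIPR, as for the A7r5 assay. Emax taken relative to 5-HT. Values are means of at least three experiments.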

[5] = biological target: T3, 5-hydroxytryptamine receptor 2C (Rattus norvegicus, UniProt P08909); assay: Agonist activity at 5HT2C receptor expressed in […] cells assessed as intracellular calcium mobilization relative to 5HT
T3 sequence (P08909 whole entry): T2 sequence (whole entry)

[6] = biological target: 5-hydroxytryptamine receptor 2B (Rattus norvegicus, UniProt P30994); assay: Agonist activity at 5HT2B receptor in rat stomach fundus assessed as […] relative to 5HT; assay type: functional
5-hydroxytryptamine receptor 2B, sequence (P30994 whole entry): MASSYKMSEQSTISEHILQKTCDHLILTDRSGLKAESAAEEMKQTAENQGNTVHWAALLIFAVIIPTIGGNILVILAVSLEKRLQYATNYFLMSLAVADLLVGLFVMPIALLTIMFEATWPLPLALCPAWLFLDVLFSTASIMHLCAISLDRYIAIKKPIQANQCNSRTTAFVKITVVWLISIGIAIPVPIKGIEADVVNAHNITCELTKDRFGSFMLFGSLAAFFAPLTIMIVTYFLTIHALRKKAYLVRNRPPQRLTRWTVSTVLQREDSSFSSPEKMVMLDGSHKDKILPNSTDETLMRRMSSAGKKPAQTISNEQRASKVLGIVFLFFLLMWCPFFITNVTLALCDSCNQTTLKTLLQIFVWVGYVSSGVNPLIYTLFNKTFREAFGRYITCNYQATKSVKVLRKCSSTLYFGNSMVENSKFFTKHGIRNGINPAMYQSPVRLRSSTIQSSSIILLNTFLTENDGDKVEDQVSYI
Procedure, shortened: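 Functional 5-HT2B response measured in isolated rat stomach fundus tissue, run by a contract lab. Emax given relative to 5-HT. Means of at least three experiments.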

[7] = biological target: 5-hydroxytryptamine receptor 2A (Rattus norvegicus) (UniProt P14842); assay: Agonist activity at 5HT2A receptor in rat A7r5 cells assessed as intracellular calcium mobilization; assay type: functional, cell-based; procedure, shortened: as §2
Cynomolgus monkey = assay: Reduction of intra ocular pressure in cynomolgus monkey at 300 ug; assay type: functional, organism-based, Macaca fascicularis, Eye; parameters: Activity: scale not given: the % may be the effect or the level left

T1 sequence (P14842 whole entry): as the sequence (P14842 whole entry) above

Structure (SMILES) | IC50 [1] [nM] | EC50 [2] [nM] | Emax [3] [%] | Emax [4] [%] | EC50 [5] [nM] | EC50 [6] [nM] | Emax [7] [%] | EC50 (Cynomolgus monkey; Macaca fascicularis, Eye) [nM] | Activity (Cynomolgus monkey) [%]
C[C@@H](N)Cc1c2ccoc2c(CO)c2ccoc12 | 0.31 | 33 | 38 |  |  |  |  |  | 
C[C@@H](N)Cc1c2c(c(CCC(=O)O)c3c1OCC3)OCC2 | 4700 | > 1000 | 15 |  |  |  |  |  | 
COCCOCc1c2c(c(C[C@@H](C)N)c3c1OCC3)OCC2 | 0.88 | 71 |  | 93 | 8.6 | 5.8 | 50 |  | 
CC(N)Cc1c2c(c(Br)c3c1OCC3)OCC2 (stereo not given) | 0.3 | 13 | 47 |  |  |  |  |  | 
COCc1c2ccoc2c(C[C@@H](C)N)c2ccoc12 | 0.11 | 3.6 | 72 |  |  |  |  |  | 
COc1cc(C[C@@H](C)N)c(OC)cc1I | 0.46 | 17.8 | 33 |  |  |  | 33 | 2.72 | 
COC(=O)CCc1c2c(c(C[C@@H](C)N)c3c1OCC3)OCC2 | 0.86 | 26 | 40 |  |  |  |  |  | 
Cc1noc(Cc2c3ccoc3c(C[C@@H](C)N)c3ccoc23)n1 | 0.38 | 16.9 |  | 95 | 82 | 23 | 60 |  | 27
COC(=O)c1c2c(c(C[C@@H](C)N)c3c1OCC3)OCC2 | 14 | 880 | 48 |  |  |  |  |  | 
C[C@@H](N)[C@@H](O)c1c2c(c(Br)c3c1OCC3)OCC2 (racemic) | 2.6 | 87.8 | 56 |  |  |  |  |  | 
COCc1c2c(c(C[C@@H](C)N)c3c1OCC3)OCC2 | 0.28 | 12 |  | 99 | 12.6 |  | 54 |  | 36.8
Cc1noc(CCc2c3c(c(C[C@@H](C)N)c4c2OCC4)OCC3)n1 | 1 | > 10000 | 7 |  |  |  |  |  | 
C[C@@H](N)[C@H](O)c1c2c(c(Br)c3c1OCC3)OCC2 | 0.7 | 32.7 |  | 100 | 39 | 6.2 | 96 |  | 24
Cc1noc(Cc2c3c(c(C[C@@H](C)N)c4c2OCC4)OCC3)n1 | 1.6 | 49.2 |  | 69 | 689 | 130 | 33 |  | 
Cc1noc(-c2c3c(c(C[C@@H](C)N)c4c2OCC4)OCC3)n1 | 910 | 8190 | 27 |  |  |  |  |  | 
C[C@@H](N)Cc1c2c(c(CO)c3c1OCC3)OCC2 | 1 | 175 | 43 |  |  |  |  |  | 
C[C@@H](N)Cc1c2c(c(CC(=O)O)c3c1OCC3)OCC2 | 104 | 4970 | 45 |  |  |  |  |  | 
